Measured values: ChEMBL document CHEMBL4725436, “Gibberellin JRA-003: A Selective Inhibitor of Nuclear Translocation of IKKα” (ACS Med Chem Lett, 2020)
One block for each compound: values may come before it. The source made the active and inactive calls. The calls are words filed in the database; no cut-off is given here.

Columns and labels:
[1] = target: T1, Inhibitor of nuclear factor kappa-B kinase subunit alpha (Homo sapiens) (UniProt O15111); test: Binding affinity to IKKalpha in human HeLa cells at 50 uM preincubated with IL-1 beta for 3 hrs followed by incubation with compound for 2 hrs by pull down based western blotting analysis; format: cell-based
T1 sequence (whole entry): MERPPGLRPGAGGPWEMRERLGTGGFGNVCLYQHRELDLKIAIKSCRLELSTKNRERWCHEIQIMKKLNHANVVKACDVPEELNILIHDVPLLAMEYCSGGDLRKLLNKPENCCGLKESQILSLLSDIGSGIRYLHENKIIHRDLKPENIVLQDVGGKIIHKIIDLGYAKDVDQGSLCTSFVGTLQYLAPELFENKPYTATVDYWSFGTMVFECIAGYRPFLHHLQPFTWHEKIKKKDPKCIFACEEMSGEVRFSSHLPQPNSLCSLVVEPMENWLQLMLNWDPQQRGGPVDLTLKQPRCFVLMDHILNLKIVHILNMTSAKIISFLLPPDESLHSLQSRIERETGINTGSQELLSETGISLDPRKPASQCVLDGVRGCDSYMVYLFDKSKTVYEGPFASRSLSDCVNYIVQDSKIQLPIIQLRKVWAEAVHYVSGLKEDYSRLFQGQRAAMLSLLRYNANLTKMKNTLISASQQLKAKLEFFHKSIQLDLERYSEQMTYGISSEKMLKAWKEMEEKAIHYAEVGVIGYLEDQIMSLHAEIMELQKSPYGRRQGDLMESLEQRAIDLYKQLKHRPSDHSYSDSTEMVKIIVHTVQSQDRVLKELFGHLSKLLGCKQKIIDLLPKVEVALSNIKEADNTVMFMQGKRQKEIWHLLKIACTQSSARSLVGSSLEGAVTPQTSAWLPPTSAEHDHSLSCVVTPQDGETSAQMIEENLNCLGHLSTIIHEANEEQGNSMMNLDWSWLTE
Procedure, shortened: (§1)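 Alkyne-tagged probe pull-down in IL-1β-stimulated HeLa cells. Protein captured by the probe was analysed by Western blotting.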

[2] = Cytotoxicity against human Hs895T cells assessed as reduction in cell viability measured after 24 hrs by CellTiter-Glo luminescent assay; format: functional, cell-based
Procedure, shortened: (§2)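 High-throughput viability screen of test agents across a panel of 22 cancerous and noncancerous human cell lines. Viability was read by CellTiter-Glo luminescence.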

HEK-293T = test: Cytotoxicity against human HEK293T cells assessed as reduction in cell viability measured after 24 hrs by CellTiter-Glo luminescent assay; format: cell-based; procedure, shortened: as §2
[3] = target: T2, Nuclear factor NF-kappa-B p105 subunit (Homo sapiens, UniProt P19838); test: Binding affinity to NF-kappaB p50 (unknown origin) by SPR analysis
T2 sequence (P19838 whole entry): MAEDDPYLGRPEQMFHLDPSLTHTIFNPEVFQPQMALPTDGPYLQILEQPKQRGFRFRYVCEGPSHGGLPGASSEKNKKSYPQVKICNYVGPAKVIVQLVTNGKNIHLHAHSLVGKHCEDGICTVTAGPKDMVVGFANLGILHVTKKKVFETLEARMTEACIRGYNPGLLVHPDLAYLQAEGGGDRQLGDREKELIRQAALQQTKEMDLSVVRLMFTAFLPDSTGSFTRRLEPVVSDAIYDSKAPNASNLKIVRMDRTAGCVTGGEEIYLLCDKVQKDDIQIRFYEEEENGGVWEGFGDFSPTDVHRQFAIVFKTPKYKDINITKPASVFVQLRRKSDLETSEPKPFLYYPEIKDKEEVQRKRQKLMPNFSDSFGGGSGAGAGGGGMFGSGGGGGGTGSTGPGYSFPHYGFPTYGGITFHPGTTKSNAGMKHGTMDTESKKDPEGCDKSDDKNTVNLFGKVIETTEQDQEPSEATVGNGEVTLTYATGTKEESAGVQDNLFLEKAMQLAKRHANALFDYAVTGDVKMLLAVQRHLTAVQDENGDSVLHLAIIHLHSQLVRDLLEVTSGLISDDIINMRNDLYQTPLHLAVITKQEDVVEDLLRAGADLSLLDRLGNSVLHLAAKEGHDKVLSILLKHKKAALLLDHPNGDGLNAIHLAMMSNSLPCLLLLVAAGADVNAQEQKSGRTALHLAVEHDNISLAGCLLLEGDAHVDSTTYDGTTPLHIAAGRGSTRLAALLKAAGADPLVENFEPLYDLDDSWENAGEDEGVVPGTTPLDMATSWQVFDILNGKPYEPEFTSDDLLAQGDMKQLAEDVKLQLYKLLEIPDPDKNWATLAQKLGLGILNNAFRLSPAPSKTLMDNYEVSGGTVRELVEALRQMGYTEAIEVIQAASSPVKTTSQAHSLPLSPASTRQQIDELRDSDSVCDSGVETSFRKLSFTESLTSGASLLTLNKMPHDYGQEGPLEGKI

HCC1599 = test: Cytotoxicity against human HCC1599 cells assessed as reduction in cell viability measured after 24 hrs by CellTiter-Glo luminescent assay; format: functional, cell-based; conditions: HCC1599, 24 h; procedure, shortened: as §2
SUD4 = test: Cytotoxicity against human SU-DHL-4 cells assessed as reduction in cell viability measured after 24 hrs by CellTiter-Glo luminescent assay; format: functional, cell-based; conditions: SU-DHL-4, 24 h; procedure, shortened: as §2
[4] = Cytotoxicity against human Hs895SK cells assessed as reduction in cell viability measured after 24 hrs by CellTiter-Glo luminescent assay; format: cell-based; conditions: Hs 895.Sk; procedure, shortened: as §2
RCK8 = test: Cytotoxicity against human RC-K8 cells assessed as reduction in cell viability measured after 24 hrs by CellTiter-Glo luminescent assay; format: functional, cell-based; conditions: RCK8, 24 h; procedure, shortened: as §2
[5] = Cytotoxicity against human Hs888Lu cells assessed as reduction in cell viability measured after 24 hrs by CellTiter-Glo luminescent assay; format: cell-based; procedure, shortened: as §2
[6] = Cytotoxicity against human Hs578Bst cells assessed as reduction in cell viability measured after 24 hrs by CellTiter-Glo luminescent assay; format: cell-based; procedure, shortened: as §2
NCI-H446 = test: Cytotoxicity against human NCI-H446 cells assessed as reduction in cell viability measured after 24 hrs by CellTiter-Glo luminescent assay; format: functional, cell-based; conditions: NCI-H446, 24 h; procedure, shortened: as §2
PSN1 = test: Cytotoxicity against human PSN1 cells assessed as reduction in cell viability measured after 24 hrs by CellTiter-Glo luminescent assay; format: functional, cell-based; conditions: PSN1, 24 h; procedure, shortened: as §2
Transcription factor p65 = Transcription factor p65 (Homo sapiens, UniProt Q04206); test: Binding affinity to NF-kappaB RelA (unknown origin) by SPR analysis
CA46 = test: Cytotoxicity against human CA46 cells assessed as reduction in cell viability measured after 24 hrs by CellTiter-Glo luminescent assay; format: functional, cell-based; conditions: CA46, 24 h; procedure, shortened: as §2
Hs-578T = test: Cytotoxicity against human Hs-578T cells assessed as reduction in cell viability measured after 24 hrs by CellTiter-Glo luminescent assay; format: functional, cell-based; procedure, shortened: as §2
[7] = Inhibition of IKKalpha/IKKbeta in human HEK293T cells transfected with firefly luciferase gene assessed as inhibition of TNF-alpha-stimulated NF-kappaB signalling preincubated for 1 hr followed by TNF alpha stimulation measured after 3 hrs by luciferase reporter gene assay; format: cell-based; conditions: HEK-293T
Procedure, shortened: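 Commercial NF-κB-driven luciferase reporter assay in HEK 293T cells stimulated with TNFα. EC50 was derived from the luminescence readout.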

[8] = target: T1, Inhibitor of nuclear factor kappa-B kinase subunit alpha (Homo sapiens); test: Irreversible covalent binding affinity to IKKalpha in human HeLa cells at 10 uM preincubated with IL-1 beta for 3 hrs followed by incubation with compound for 2 hrs measured following rigorous washing by pull down based western blotting analysis; format: cell-based; procedure, shortened: as §1
[9] = target: T1, Inhibitor of nuclear factor kappa-B kinase subunit alpha (Homo sapiens); test: Binding affinity to IKKalpha in human HeLa cells at 10 uM preincubated with IL-1 beta for 3 hrs followed by incubation with compound for 2 hrs by pull down based western blotting analysis; format: cell-based; procedure, shortened: as §1
[10] = Toxicity in po dosed rat; format: organism-based; conditions: in vivo
[11] = target: T1, Inhibitor of nuclear factor kappa-B kinase subunit alpha (Homo sapiens); test: Inhibition of JRA-031 binding to IKKalpha in TNF-alpha-stimulated human HEK293T cells at 1 uM pretreated with compound for 1 hr followed by labeling with JRA-031 for 1 hr followed by stimulation with TNF-alpha for 1 hr by pull down based mass spectrometry; format: cell-based; conditions: HEK-293T
[12] = target: T3, Inhibitor of nuclear factor kappa-B kinase subunit beta (Homo sapiens) (UniProt O14920); test: Inhibition of JRA-031 binding to IKKbeta in TNF-alpha-stimulated human HEK293T cells at 1 uM pretreated with compound for 1 hr followed by labeling with JRA-031 for 1 hr followed by stimulation with TNF-alpha for 1 hr by pull down based mass spectrometry; format: cell-based; conditions: HEK-293T
T3 sequence (whole entry): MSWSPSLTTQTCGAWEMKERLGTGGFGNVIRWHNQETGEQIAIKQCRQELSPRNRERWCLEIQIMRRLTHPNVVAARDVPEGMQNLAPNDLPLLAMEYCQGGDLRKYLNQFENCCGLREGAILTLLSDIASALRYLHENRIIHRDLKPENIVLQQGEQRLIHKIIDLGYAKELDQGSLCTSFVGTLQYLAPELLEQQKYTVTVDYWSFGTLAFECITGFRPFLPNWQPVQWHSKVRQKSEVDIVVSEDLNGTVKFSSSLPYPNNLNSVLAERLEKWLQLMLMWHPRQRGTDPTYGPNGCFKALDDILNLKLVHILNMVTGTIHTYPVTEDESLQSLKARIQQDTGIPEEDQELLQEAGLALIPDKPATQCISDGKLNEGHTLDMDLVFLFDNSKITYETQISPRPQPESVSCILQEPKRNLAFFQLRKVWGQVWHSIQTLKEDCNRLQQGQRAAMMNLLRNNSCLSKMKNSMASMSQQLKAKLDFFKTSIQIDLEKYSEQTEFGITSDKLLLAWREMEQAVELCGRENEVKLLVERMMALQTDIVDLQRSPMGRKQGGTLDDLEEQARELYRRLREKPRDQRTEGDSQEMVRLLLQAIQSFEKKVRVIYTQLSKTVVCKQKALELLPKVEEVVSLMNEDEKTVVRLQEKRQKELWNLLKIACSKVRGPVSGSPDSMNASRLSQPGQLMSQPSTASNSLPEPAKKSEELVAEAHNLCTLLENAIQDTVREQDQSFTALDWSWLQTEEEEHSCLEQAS

Transcription factor p65, sequence (Q04206 whole entry): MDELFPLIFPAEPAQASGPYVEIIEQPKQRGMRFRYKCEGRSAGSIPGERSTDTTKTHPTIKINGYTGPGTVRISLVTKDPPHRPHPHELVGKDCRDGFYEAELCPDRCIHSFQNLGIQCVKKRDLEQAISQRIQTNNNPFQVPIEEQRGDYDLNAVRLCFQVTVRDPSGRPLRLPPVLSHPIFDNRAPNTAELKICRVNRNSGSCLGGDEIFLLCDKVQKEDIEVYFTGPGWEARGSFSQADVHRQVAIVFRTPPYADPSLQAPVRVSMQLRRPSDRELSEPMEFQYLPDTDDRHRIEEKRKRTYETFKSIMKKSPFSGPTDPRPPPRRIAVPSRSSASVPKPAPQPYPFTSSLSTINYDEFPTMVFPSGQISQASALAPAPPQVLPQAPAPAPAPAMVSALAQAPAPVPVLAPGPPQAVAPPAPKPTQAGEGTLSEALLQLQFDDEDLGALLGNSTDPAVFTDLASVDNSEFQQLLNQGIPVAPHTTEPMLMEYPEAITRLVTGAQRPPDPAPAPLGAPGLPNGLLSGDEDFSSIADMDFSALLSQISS

Compound: C#CCCNC(=O)[C@H]1[C@H]2[C@@]3(C=C[C@H](O)[C@@]2(C)C(=O)O3)[C@@H]2CC[C@]3(O)C[C@@]21CC3=C
- inhibition [1]: inactive

Compound: C=C1C[C@]23C[C@@]1(O)CC[C@H]2[C@@]12C=C[C@H](O)[C@@](C)(C(=O)O1)[C@H]2[C@@H]3C(=O)O [GIBBERELLIN A3]
- IC50 [2]: > 10 µM
- IC50 (HEK-293T): > 10 µM
- IC50 (HCC1599): > 10 µM
- IC50 (SUD4): > 10 µM
- IC50 [4]: > 10 µM
- IC50 (RCK8): > 10 µM
- IC50 [5]: > 10 µM
- IC50 [6]: > 10 µM
- IC50 (NCI-H446): > 10 µM
- IC50 (PSN1): > 10 µM
- LD50 [10]: 6300 mg/kg
- IC50 (CA46): > 10 µM
- IC50 (Hs-578T): > 10 µM
- EC50 [7]: > 100 µM

Compound: C=C1C[C@]23C[C@@]1(O)CC[C@H]2[C@@]12C=C[C@H](O)[C@@](C)(C(=O)O1)[C@H]2[C@@H]3C(=O)OC
- IC50 [2]: > 10 µM
- IC50 (HEK-293T): > 10 µM
- inhibition [11]: inactive
- IC50 (HCC1599): > 10 µM
- IC50 (SUD4): > 10 µM
- IC50 [4]: > 10 µM
- IC50 (RCK8): > 10 µM
- IC50 [5]: > 10 µM
- IC50 [6]: > 10 µM
- IC50 (NCI-H446): > 10 µM
- IC50 (PSN1): > 10 µM
- inhibition [12]: inactive
- IC50 (CA46): > 10 µM
- IC50 (Hs-578T): > 10 µM
- EC50 [7]: > 100 µM

Second part, led by results:

- Kd [3]: 76 nM
- Kd (Transcription factor p65): 6.34 µM
- EC50 [7]: > 100 µM
Compound: C=C1C[C@]23C[C@@]1(O)CC[C@@H]2c1cccc(C)c1[C@@H]3C(=O)O
- IC50 [2]: > 10 µM
- IC50 (HEK-293T): > 10 µM
- IC50 (HCC1599): > 10 µM
- IC50 (SUD4): > 10 µM
- IC50 [4]: > 10 µM
- IC50 (RCK8): > 10 µM
- IC50 [5]: > 10 µM
- IC50 [6]: > 10 µM
- IC50 (NCI-H446): > 10 µM
- IC50 (PSN1): > 10 µM
- IC50 (CA46): > 10 µM
- IC50 (Hs-578T): > 10 µM

- inhibition [8]: Active
- inhibition [9]: Active
Compound: C#CCCNC(=O)[C@H]1[C@@H]2[C@@]3(C)C(=O)C=C[C@@]2(OC3=O)[C@@H]2CC[C@]3(O)C[C@@]21CC3=C

- EC50 [7]: > 100 µM
Compound: C=C1C[C@]23C[C@@]1(O)CC[C@H]2c1cc(Br)c(O/C=C/C(=O)OC)c(C)c1[C@@H]3C(=O)OC
- IC50 [2]: > 10 µM
- IC50 (HEK-293T): > 10 µM
- IC50 (HCC1599): > 10 µM
- IC50 (SUD4): > 10 µM
- IC50 [4]: > 10 µM
- IC50 (RCK8): > 10 µM
- IC50 [5]: > 10 µM
- IC50 [6]: > 10 µM
- IC50 (NCI-H446): > 10 µM
- IC50 (PSN1): > 10 µM
- IC50 (CA46): > 10 µM
- IC50 (Hs-578T): > 10 µM
